Test results taken from ChEMBL document CHEMBL5303300, “EUbOPEN Chemogenomics Library - Multiplex” (2023).
Values joined by “and” are separate entries in the source; they are usually repeats but may differ in a detail not shown here. Equal entries are not always repeated.

Legend:
Format in all cases: toxicity, cell-based
[1] = test system: HEK-293T; test: Multiplex assay against HEK293T; conditions: human, number of replicates 2
Outline: (§1)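 Live cells were stained at seeding with Hoechst33342, BioTracker Green Microtubule Cytoskeleton Dye, MitoTracker Red and Annexin V Alexa Fluor 680, then imaged on a CQ1 microscope at 37°C and 5% CO2 after compound addition. CellPathfinder machine-learning gating split cells into Hoechst high-intensity objects or normal cells. Normal cells were split into healthy, pyknosed or fragmented nuclei, and pyknosed cells into mitotic or apoptotic. Tubulin, mitochondrial-mass and membrane-permeability phenotypes are per cents of healthy-nucleus cells.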

[2] = test system: U2OS; test: Multiplex assay against U2OS; conditions: human, number of replicates 2; outline: as §1
[3] = test system: Fibroblast; test: Multiplex assay against human fibroblast; conditions: number of replicates 2; outline: as §1
[4] = 12 h, 1 µM, compound concentration 1 uM
[5] = 12 h, 10 µM, compound concentration 10 uM
[6] = 24 h, 1 µM, compound concentration 1 uM
[7] = 24 h, 10 µM, compound concentration 10 uM
[8] = 48 h, 1 µM, compound concentration 1 uM
[9] = 48 h, 10 µM, compound concentration 10 uM

With `CS(=O)(=O)c1ccc(NC(=O)c2cccc(COc3ccc(Br)cc3CNCCO)c2)c(Cl)c1.O=CO` as the molecule, how does the “Population Healthy Nuclei (%)” value [1, 4] read?
Its value is 83%.

And the “Population Mitotic Cells (%)” value [1, 4]?
Its value is 47% and 41%.

What about the “Population Pyknosed Nuclei (%)” value [1, 4] of the same molecule?
The value was 14%.

What about the “Total Cell Count” value [1, 4] of the same molecule?
Its value is 651 and 549.

What about the “Population Healthy Nuclei (%)” value [1, 5] of the same molecule?
Its value is 84% and 82%.

What about the “Population Mitotic Cells (%)” value [1, 5] of the same molecule?
Its value is 37% and 33%.

And the “Total Cell Count” value [1, 5]?
The value was 462.

And the “Population Healthy Nuclei (%)” value [1, 6]?
The value was 85% and 84%.

And the “Population Mitotic Cells (%)” value [1, 6]?
Its value is 46%.

And the “Population Pyknosed Nuclei (%)” value [1, 6]?
Its value is 8% and 10%.

And the “Total Cell Count” value [1, 6]?
Its value is 981 and 842.

And the “Population Healthy Nuclei (%)” value [1, 7]?
The value was 82% and 80%.

And the “Population Mitotic Cells (%)” value [1, 7]?
The value was 33% and 32%.

What about the “Population Pyknosed Nuclei (%)” value [1, 7] of the same molecule?
The value was 16%.

And the “Total Cell Count” value [1, 7]?
The value was 436 and 479.

And the “Population Healthy Nuclei (%)” value [1, 8]?
The value was 84% and 85%.

And the “Population Mitotic Cells (%)” value [1, 8]?
Its value is 74% and 85%.

And the “Population Pyknosed Nuclei (%)” value [1, 8]?
The value was 4% and 3%.

What about the “Total Cell Count” value [1, 8] of the same molecule?
The value was 1426 and 1953.

What about the “Population Healthy Nuclei (%)” value [1, 9] of the same molecule?
The value was 84% and 85%.

What about the “Population Mitotic Cells (%)” value [1, 9] of the same molecule?
The value was 21%.

And the “Population Pyknosed Nuclei (%)” value [1, 9]?
Its value is 10% and 9%.

What about the “Total Cell Count” value [1, 9] of the same molecule?
Its value is 560 and 607.

And the “Population Apoptotic (%)” value [2, 4]?
The value was 80% and 76%.

What about the “Population Fragmented Nuclei (%)” value [2, 4] of the same molecule?
The value was 11%.

And the “Population Healthy Nuclei (%)” value [2, 4]?
The value was 76% and 84%.

What about the “Population Hoechst High Intensity Objects (%)” value [2, 4] of the same molecule?
The value was 0%.

And the “Population Mitotic Cells (%)” value [2, 4]?
Its value is 20% and 24%.

What about the “Population Apoptotic (%)” value [2, 5] of the same molecule?
Its value is 85% and 71%.

And the “Population Healthy Nuclei (%)” value [2, 5]?
Its value is 50% and 72%.

What about the “Population Hoechst High Intensity Objects (%)” value [2, 5] of the same molecule?
Its value is 0%.

What about the “Population Apoptotic (%)” value [2, 6] of the same molecule?
The value was 50% and 79%.

And the “Population Fragmented Nuclei (%)” value [2, 6]?
Its value is 7% and 3%.

And the “Population Healthy Nuclei (%)” value [2, 6]?
The value was 69% and 78%.

And the “Population Hoechst High Intensity Objects (%)” value [2, 6]?
The value was 0%.

And the “Population Mitotic Cells (%)” value [2, 6]?
Its value is 50% and 20%.

What about the “Population Apoptotic (%)” value [2, 7] of the same molecule?
The value was 77%.

What about the “Population Healthy Nuclei (%)” value [2, 7] of the same molecule?
The value was 33% and 65%.

And the “Population Hoechst High Intensity Objects (%)” value [2, 7]?
Its value is 0%.

What about the “Population Mitotic Cells (%)” value [2, 7] of the same molecule?
The value was 46% and 22%.

What about the “Population Apoptotic (%)” value [2, 8] of the same molecule?
Its value is 83% and 87%.

And the “Population Fragmented Nuclei (%)” value [2, 8]?
The value was 7%.

And the “Population Healthy Nuclei (%)” value [2, 8]?
The value was 67% and 79%.

What about the “Population Hoechst High Intensity Objects (%)” value [2, 8] of the same molecule?
The value was 0%.

What about the “Population Apoptotic (%)” value [2, 9] of the same molecule?
Its value is 100% and 94%.

What about the “Population Healthy Nuclei (%)” value [2, 9] of the same molecule?
Its value is 23% and 57%.

And the “Population Hoechst High Intensity Objects (%)” value [2, 9]?
The value was 0%.

What about the “Population Mitotic Cells (%)” value [2, 9] of the same molecule?
Its value is 0% and 5%.

What about the “Population Apoptotic (%)” value [3, 4] of the same molecule?
The value was 47% and 51%.

And the “Population Fragmented Nuclei (%)” value [3, 4]?
Its value is 11%.

What about the “Population Healthy Nuclei (%)” value [3, 4] of the same molecule?
Its value is 64% and 70%.

What about the “Total Cell Count” value [3, 4] of the same molecule?
The value was 184 and 209.

And the “Population Apoptotic (%)” value [3, 5]?
Its value is 56%.

And the “Population Fragmented Nuclei (%)” value [3, 5]?
Its value is 22% and 14%.

What about the “Population Healthy Nuclei (%)” value [3, 5] of the same molecule?
The value was 58% and 59%.

And the “Total Cell Count” value [3, 5]?
Its value is 327 and 259.

What about the “Population Apoptotic (%)” value [3, 6] of the same molecule?
The value was 61% and 71%.

What about the “Population Fragmented Nuclei (%)” value [3, 6] of the same molecule?
Its value is 11%.

And the “Population Healthy Nuclei (%)” value [3, 6]?
Its value is 60% and 68%.

What about the “Population Pyknosed Nuclei (%)” value [3, 6] of the same molecule?
Its value is 19%.

What about the “Total Cell Count” value [3, 6] of the same molecule?
The value was 187 and 198.

What about the “Population Apoptotic (%)” value [3, 7] of the same molecule?
Its value is 57% and 85%.

And the “Population Fragmented Nuclei (%)” value [3, 7]?
The value was 15% and 18%.

And the “Population Healthy Nuclei (%)” value [3, 7]?
The value was 65% and 64%.

And the “Total Cell Count” value [3, 7]?
The value was 227 and 235.

What about the “Population Apoptotic (%)” value [3, 8] of the same molecule?
Its value is 76% and 80%.

What about the “Population Fragmented Nuclei (%)” value [3, 8] of the same molecule?
The value was 16% and 17%.

What about the “Population Healthy Nuclei (%)” value [3, 8] of the same molecule?
The value was 64% and 70%.

And the “Population Pyknosed Nuclei (%)” value [3, 8]?
Its value is 19%.

What about the “Total Cell Count” value [3, 8] of the same molecule?
The value was 178 and 216.

What about the “Population Apoptotic (%)” value [3, 9] of the same molecule?
The value was 85% and 87%.

What about the “Population Fragmented Nuclei (%)” value [3, 9] of the same molecule?
Its value is 16% and 13%.

What about the “Population Healthy Nuclei (%)” value [3, 9] of the same molecule?
The value was 70% and 72%.

And the “Population Pyknosed Nuclei (%)” value [3, 9]?
The value was 14%.

And the “Total Cell Count” value [3, 9]?
The value was 211 and 226.
